Rows were chosen to be rich in hits. Some 2.1% of all compounds tested hit in one or more screens of this group.
Xi reactivation: activators of inactive X chromosome reactivation, primary screen, imaging, XiGFP fibroblasts, GFP high-content imaging, set 2 | activation, % at 7.58 µM | 0.055% of 360,000 active | AID 743238, 2013 | XiGFP mouse fibroblasts, % GFP-positive cells imaging, 3 d; cells co-treated with 5-aza-dC sensitizer; scaled so ellipticine positive control = 100%;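 active = mean normalized replicate activation at least 10% and every replicate at or above 10%; inconclusive = only one of the two criteria met; inactive = mean below 10% and not all replicates reach 10%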;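 also: 0% = median of on-plate neutral control wells and 100% = ellipticine 6 µM median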
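System: SV40-immortalized XiGFP fibroblast cells, line 68-5-11 / Incubation: 3-day compound exposure, then 15 min fixation at room temperature / Compound: single concentration per compound, delivered by pin transfer / Buffer or medium: DMEM plus 5-aza-dC sensitizer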
Cneo AK release: Cryptococcus neoformans cell lysis inducers, primary screen, AK release luminescence, single concentration; C. neoformans lysis, adenylate kinase release luminescence, 4 h; normalised: neutral wells 0, clomiphene wells 100; 0.2% of 360,000 active; AID 651654, 2012; lysis activity, % at 15 µM;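 active = mean lysis activity across replicates of at least 80%, whatever share of replicates individually reach that level; inactive = mean lysis activity below 80%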
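Assay system: Cryptococcus neoformans yeast cells / Dosing: single-point compound dose / Timing: 4 h at 37 °C static, read 1 h later / Measured by: luminescence of released adenylate kinase using an AK detection reagent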
DENV2 CPE: inhibitors of DENV2 cytopathic effect, primary screen, cell-based, plate reader, single concentration; AID 651640, 2012; CPE inhibition, % at 9.99 µM; DENV2-infected cells, cytopathic effect rescue; 1.7% of 350,000 active; in the data active = CPE inhibition above about 20%, passing the limit was not always enough; inconclusive = no clear call, values can overlap the other calls; tested in BHK-21 cells;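 also: 0% = median of neutral control wells and 100% = median of positive control wells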
Statin myotox sup: suppressors of statin myotoxicity in C2C12 myotubes, primary screen, cell-based, single point, plate reader | 0.78% of 330,000 active | C2C12 myotubes + simvastatin, ATP luminescence, 48 h; scaled: DMSO 0, geranylgeraniol control 100 | rescue of ATP level, % at 7.49 µM;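 active = mean ATP rescue above about 67%, or every replicate alone reaching that limit, limit read from the data, passing the limit was not always enough; inconclusive = no clear call, values can overlap the other calls; inactive = mean under the limit and some replicate under it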;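 also: myotubes were challenged with 10 µM simvastatin during compound exposure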
The depositor's hits bear a star; ? = inconclusive; nt = no result given.

SMILES	Xi reactivation	Cneo AK release	DENV2 CPE	Statin myotox sup
CN1CCN(S(=O)(=O)c2cccs2)CC1	0	nt	34*	nt
C[C@@H]1CCCCO[C@H](CN(C)C(=O)Nc2ccc(C(F)(F)F)cc2)[C@H](C)CN([C@@H](C)CO)C(=O)c2cc(NS(=O)(=O)c3ccc(F)cc3)ccc2O1	0	4	98*	nt
COc1ccccc1CN1CC(C(=O)N(C)CCCn2nc(C)cc2C)CCC1=O (stereo unspecified)	0	-2	52*	nt
Cc1cccc(S(=O)(=O)N2CC[C@@H]3[C@H]2c2cc(C4=CCCCC4)ccc2N[C@@H]3CO)c1	0	-18	-24	-2
COc1ccc(C2=Nc3ccccc3N(C(=O)Cc3cc(OC)cc(OC)c3)C2C(=O)NC(C)C)cc1 (stereo unspecified)	0	nt	19	nt
C[C@H](CO)N1C[C@H](C)[C@H](CN(C)C(=O)Cc2ccccc2)OCCCC[C@H](C)Oc2ccc(NC(=O)c3ccccc3)cc2C1=O	0	2	14	nt
COCC#Cc1cnc2c(c1)C(=O)N([C@H](C)CO)C[C@H](C)[C@@H](CN(C)C(=O)C1CCC1)O2	0	1	3	7
N#Cc1c(Nc2ccccc2)[n+]([O-])c2ccc(Cl)cc2[n+]1[O-]	0	nt	21*	nt
C[C@@H]1CN([C@@H](C)CO)C(=O)c2cccc(NC(=O)Nc3ccccc3)c2O[C@H]1CN(C)Cc1ccc(Cl)c(Cl)c1	-1	0	-12	-23
C[C@H]1CN([C@@H](C)CO)C(=O)c2cc(NC(=O)Cc3cn(C)c4ccccc34)ccc2O[C@H]1CN(C)C(=O)Nc1ccc2c(c1)OCO2	0	9	28*	1
CCc1nc(N2CCC3(CC2)OCCO3)c2nnn(Cc3ccccc3)c2n1	0	3	-5	13
c1ccc(-c2cc(-c3nnc4n3N=C(c3ccc5ccccc5c3)CS4)[nH]n2)cc1	nt	0	nt	80*
CC(C)(C(=O)N1CCC1(C)C(=O)NS(=O)(=O)c1cccc(Cl)c1)c1ccccc1 (stereo unspecified)	1	-1	44*	-7
C[C@H](CO)N1C[C@H](C)[C@H](CN(C)CC2CC2)Oc2ncc(-c3ccc(F)cc3)cc2C1=O	0	14	2	20
CN1C(=O)c2cc(NC(=O)NCc3ccccc3)ccc2OC[C@H]2O[C@H](CC(=O)NCC3CCCCC3)CC[C@H]21	1	-1	98*	23
CC(C)C[C@@H](CO)N1CCN(Cc2ccccc2)CCC1=O	2	-6	nt	6
C[C@@H]1CCCCO[C@@H](CN(C)S(=O)(=O)c2cn(C)cn2)[C@@H](C)CN([C@H](C)CO)C(=O)c2cc(NS(=O)(=O)c3ccc(Cl)cc3)ccc2O1	0	1	37*	nt
C/C=C/c1ccccc1[C@H]1[C@@H](C#N)N(C(=O)NC2CCCC2)[C@H]1CO	0	nt	60*	nt
O=C(Nc1ccc(F)cc1)N1C[C@@H]2[C@H](c3ccccc31)[C@@H](CO)N2Cc1ccccc1Cl	0	-5	?	-65
O=C(N/N=C\c1c(O)ccc2ccccc12)c1ccc(S(=O)(=O)N2CCCCC2)cc1	48*	nt	nt	nt
CC(C)Oc1cc(C(=O)N2CCC(N3CCCCC3)CC2)ccc1Nc1nnc(Cl)c(Nc2ccccc2S(C)(=O)=O)n1	nt	0	nt	nt
CCNC(=O)C[C@@H]1CC[C@@H]2[C@H](COc3ccc(NC(=O)c4ccc(F)c(F)c4)cc3C(=O)N2C)O1	0	1	90*	-14
COc1ccccc1S(=O)(=O)N[C@H]1C=C[C@@H](CC(=O)NCc2cccc(F)c2)O[C@H]1CO	0	2	23*	-1
C[C@H](CO)N1C[C@H](C)[C@@H](CN(C)C(=O)C2CCCCC2)Oc2cc(C#CC3CC3)ccc2S1(=O)=O	-1	nt	nt	-16
COc1ccc(S(=O)(=O)Nc2ccc3c(c2)C(=O)N([C@H](C)CO)C[C@@H](C)[C@@H](CN(C)C(=O)Nc2ccc(C(F)(F)F)cc2)OCCCC[C@@H](C)O3)cc1	0	-4	53*	nt
SMILES	Xi reactivation	Cneo AK release	DENV2 CPE	Statin myotox sup
COc1ccc(NC(=O)N[C@H]2CC[C@@H](CCNC(=O)Cc3ccncc3)O[C@@H]2CO)cc1	-1	-1	10	-2
COc1ccc(S(=O)(=O)N[C@@H]2C=C[C@@H](CC(=O)NCCc3ccncc3)O[C@@H]2CO)cc1	0	2	7	-8
CN1/C(=C\C=O)C(C)(C)c2ccccc21	0	nt	nt	nt
Cc1noc(C)c1NC(=O)Nc1ccc2c(c1)C(=O)N([C@H](C)CO)C[C@H](C)[C@H](CN(C)C(=O)c1ccccc1)OCCCC[C@H](C)O2	0	-3	39*	nt
C/C(=N\NC(=O)c1ccccc1O)c1ccc(NC(=O)c2ccccc2)cc1	0	-1	117*	nt
CC(=O)n1cc([C@H]2C=C(C(=O)N3CCCCCCC3)O[C@@H](OCc3ccc(CO)cc3)C2)c2ccccc21	nt	-6	0	nt
C[C@@H]1CCCCO[C@H](CN(C)C(=O)Nc2cccc3ccccc23)[C@@H](C)CN([C@@H](C)CO)C(=O)c2cc(NS(=O)(=O)c3ccccc3)ccc2O1	0	nt	34*	nt
CCS(=O)(=O)N1CC2(C1)[C@@H](c1ccccc1)[C@@H](CO)N2Cc1ccccn1	0	nt	-2	nt
Cc1cc(Cn2nc(C(=O)NCC3CC3)cc2-c2ccccc2)on1	0	0	22*	8
CO[C@@H](CN(C)C(=O)c1ccccc1F)[C@H](C)CN([C@@H](C)CO)S(=O)(=O)c1ccccc1	0	-9	7	-6
COc1ccc(S(=O)(=O)N(C)C[C@@H]2Oc3ccc(N(C)C)cc3CC(=O)N([C@H](C)CO)C[C@@H]2C)cc1	0	-12	23*	-7
CCOC(=O)CC1(C)Sc2ccccc2N1S(=O)(=O)c1ccc(C)cc1 (stereo unspecified)	0	nt	63*	nt
COc1ccc(NC(=O)CSc2nnc(-c3ccccc3)n2Cc2ccco2)c(OC)c1	nt	0	nt	14
C[C@H](CO)N1C[C@H](C)[C@@H](CN(C)Cc2ccc3c(c2)OCO3)Oc2c(NC(=O)Nc3ccc(F)cc3)cccc2C1=O	0	4	-12	-45
Cc1nc2sc(C(c3ccc(Br)cc3)N3CC(C)OC(C)C3)c(O)n2n1 (stereo unspecified)	nt	2	nt	91*
O=S(=O)(N[C@@H]1CC[C@@H](CCn2cc(-c3ccccn3)nn2)O[C@H]1CO)c1cccc(Cl)c1	-1	1	37*	21
CCCNC(=O)N(C)C[C@@H]1Oc2ncc(C#Cc3ccncc3)cc2C(=O)N([C@@H](C)CO)C[C@@H]1C	0	-1	6	5
